Experimental findings from publication PMC4153604 (European journal of medicinal chemistry, 2014) are described below.

Common to all, as to assay type: cell-based
Assay [1] has as its system BxPC-3 pancreatic cancer cells. The assay can be described thus: Cell viability, resazurin assay. Particulars: 20 µM, 48 h, 5% FBS. In outline: (§1)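 Cell lines were maintained at 37°C, 5% CO2 to about 80% confluence: BxPC-3 in RPMI 1640, MIA PaCa-2 in DMEM, each with 10% FBS and penicillin/streptomycin. Trypsinized cells were plated at 1 × 10^4/well in 5% FBS medium and treated with 0–20 µM for 48 h. Resazurin (0.02% in DPBS) was added; fluorescence (ex 560/em 590 nm) was read after 2 h. EC50 came from nonlinear regression.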

The test system of assay [2] is MIA PaCa-2 pancreatic cancer cells. Briefly: Cell viability, resazurin assay. Particulars: 20 µM, 48 h, 5% FBS. The procedure, abridged:
as §1

The subject of another assay is MIA PaCa-2 cells. Briefly: Apoptosis assay, AO/EB staining. Particulars: 0.5, 1 and 2 µM, 48 h, 5% FBS. In outline:
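MIA PaCa-2 cells (5 × 10^4 per chamber-slide well) exposed to test compound at 0.5, 1 and 2 µM for 48 h in medium with 5% FBS. Stained with AO/EB (10 µg/mL each) and imaged by fluorescence microscopy (x40, 480/30 nm excitation). Green intact nuclei scored as viable; orange-red, condensed nuclei as apoptotic. Images representative of triplicate experiments.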

Where [3] appears, read: listed as farnesylthiosalicylamide.

On to `CC(C)=CCC/C(C)=C/CC/C(C)=C/CSc1ccccc1C(=O)O` [FTS, S-t, t farnesylthiosalicylic acid], for which the “effect on viability of the cells” value in assay [1] (listed as salirasib) and in assay [2] (listed as salirasib) was “ineffective” each time. For the molecule `CC(C)=CCC/C(C)=C/CC/C(C)=C/CSC[C@H](NC(=O)CCCCCN1CCN(C)CC1)C(=O)NC1CCCCCCC1` [8e, L-((4-methylpiperazinyl)hexanoyl)-S-(trans, trans-farnesyl) cysteine cyclooctylamide], the “mode of cell death (AO/EB staining)” value with MIA PaCa-2 cells is given as “signs of apoptosis were observed”. Regarding `CC(C)=CCC/C(C)=C/CC/C(C)=C/CSc1ccccc1C(N)=O` [FTSA, S-t, t farnesylthiosalicylic amide], the “effect on viability of the cells” value in assay [1] (setting [3]) and in assay [2] (setting [3]) was “ineffective” each time.
